Laboratory results from ChEMBL document CHEMBL4823270, “A first-in-class anticancer dual HDAC2/FAK inhibitors bearing hydroxamates/benzamides capped by pyridinyl-1,2,4-triazoles” (Eur J Med Chem, 2021).
The source made the active and inactive calls. The rule behind the calls is not given here.

Key:
A498 [1] = test: Growth inhibition of human A498 cells at 10 uM incubated for 24 hrs by MTT assay relative to control; assay type: functional; details: read-out: GI
Procedure, shortened: (§1)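 Cells seeded at 1 × 10^4 per well, cultured overnight, then exposed to 10 μM compound or DMSO (negative control) for 24 h. After a PBS wash, MTT (2 mg/ml) was added for 4 h at 37°C and formazan dissolved in DMSO. OD read at 570 nm. Growth inhibition = 1 − (OD treated/OD control); at least three independent experiments.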

CAKI-1 [2] = test: Induction of cell cycle arrest in human CAKI-1 cells assessed as accumulation at G2/M phase incubated for 24 hrs by propidium iodide based flow cytometry analysis (reference value: 5.5 %); assay type: functional
Procedure, shortened: (§2)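 Cells at 1 × 10^5/mL treated with 0.75 or 1.5 μM compound or DMSO (negative control) for 24 h, harvested and washed in PBS. Fixed by dropwise ice-cold 80% ethanol with vortexing, held overnight, washed twice, PI-stained 20 min in the dark. Phase distribution read by flow cytometry.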

Focal adhesion kinase 1 [3] = biological target: T1, Focal adhesion kinase 1 (Homo sapiens, UniProt Q05397); test: Inhibition of FAK in human A498 cells assessed as reduction in FAK phosphorylation pretreated for 12 weeks followed by treatment for last 24 hrs by Western blot analysis; assay type: cell-based; details: time 85.0 day
T1 sequence (Q05397 2-1052 limits assumed): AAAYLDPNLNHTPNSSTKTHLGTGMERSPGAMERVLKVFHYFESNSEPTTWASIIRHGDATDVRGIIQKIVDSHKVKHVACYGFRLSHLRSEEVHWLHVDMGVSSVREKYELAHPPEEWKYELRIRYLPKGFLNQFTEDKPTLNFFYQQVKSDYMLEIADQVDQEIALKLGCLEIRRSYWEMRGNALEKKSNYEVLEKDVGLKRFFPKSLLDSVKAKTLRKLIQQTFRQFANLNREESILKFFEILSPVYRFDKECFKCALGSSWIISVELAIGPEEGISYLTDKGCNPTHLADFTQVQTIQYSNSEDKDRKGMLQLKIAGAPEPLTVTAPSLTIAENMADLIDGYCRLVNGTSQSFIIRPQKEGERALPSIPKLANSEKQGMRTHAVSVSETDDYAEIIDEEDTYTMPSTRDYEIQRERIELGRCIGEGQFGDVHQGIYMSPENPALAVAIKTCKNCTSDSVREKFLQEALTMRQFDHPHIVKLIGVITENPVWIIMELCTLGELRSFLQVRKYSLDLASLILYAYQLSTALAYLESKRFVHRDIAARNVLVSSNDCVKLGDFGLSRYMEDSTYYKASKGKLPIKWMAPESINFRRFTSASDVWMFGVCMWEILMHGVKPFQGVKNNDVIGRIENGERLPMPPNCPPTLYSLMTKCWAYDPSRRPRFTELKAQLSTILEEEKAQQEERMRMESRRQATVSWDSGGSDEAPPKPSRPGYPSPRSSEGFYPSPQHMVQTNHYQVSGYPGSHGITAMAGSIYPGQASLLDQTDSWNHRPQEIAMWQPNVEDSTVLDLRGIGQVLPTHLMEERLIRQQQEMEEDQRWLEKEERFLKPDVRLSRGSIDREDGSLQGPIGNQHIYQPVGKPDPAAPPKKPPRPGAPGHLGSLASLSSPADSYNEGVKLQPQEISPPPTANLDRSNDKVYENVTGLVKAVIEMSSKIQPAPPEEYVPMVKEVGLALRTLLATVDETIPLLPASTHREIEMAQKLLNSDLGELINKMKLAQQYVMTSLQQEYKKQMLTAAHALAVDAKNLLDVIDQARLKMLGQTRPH

A498 [4] = test: Induction of cell cycle arrest in human A498 cells assessed as accumulation at G2/M phase incubated for 24 hrs by propidium iodide based flow cytometry analysis (reference value: 18 %); assay type: functional; procedure, shortened: as §2
HCT-116 = test: Growth inhibition of human HCT-116 cells at 10 uM incubated for 24 hrs by MTT assay relative to control; assay type: functional; details: read-out: GI; procedure, shortened: as §1
Histone deacetylase 2 [5] = biological target: T2, Histone deacetylase 2 (Homo sapiens, UniProt Q92769); test: Inhibition of human full-length recombinant HDAC2 preincubated for 5 mins followed by HDAC substrate addition and further incubated for 45 mins by fluorescence microplate reader assay
T2 sequence (Q92769 whole entry): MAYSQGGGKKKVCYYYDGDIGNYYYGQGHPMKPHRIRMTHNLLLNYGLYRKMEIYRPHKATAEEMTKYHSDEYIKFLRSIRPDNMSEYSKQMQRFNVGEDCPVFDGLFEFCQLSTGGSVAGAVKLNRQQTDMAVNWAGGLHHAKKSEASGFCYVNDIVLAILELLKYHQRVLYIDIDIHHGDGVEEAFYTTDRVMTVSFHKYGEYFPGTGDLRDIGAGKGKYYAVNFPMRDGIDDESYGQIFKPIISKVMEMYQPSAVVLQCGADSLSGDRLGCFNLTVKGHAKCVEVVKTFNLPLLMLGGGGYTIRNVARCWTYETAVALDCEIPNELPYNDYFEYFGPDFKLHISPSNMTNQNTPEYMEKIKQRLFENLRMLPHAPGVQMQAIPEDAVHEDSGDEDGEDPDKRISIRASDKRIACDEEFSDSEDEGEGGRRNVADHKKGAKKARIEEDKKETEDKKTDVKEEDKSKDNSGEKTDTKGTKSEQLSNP

A498 [6] = test: Induction of apoptosis in human A498 cells assessed as activation of caspase-8 measured after 24 hrs by ELISA relative to control; assay type: functional
Histone deacetylase 2 [7] = biological target: T2, Histone deacetylase 2; test: Inhibition of HDAC2 in human A498 cells assessed as reduction in HDAC2 expression pretreated for 12 weeks followed by treatment for last 24 hrs by Western blot analysis; assay type: cell-based; details: time 85.0 day
A498 [8] = test: Induction of cell cycle arrest in human A498 cells assessed as decrease in cell population at G1 phase at 1.5 uM incubated for 24 hrs by propidium iodide based flow cytometry analysis; assay type: functional; procedure, shortened: as §2
HT-29 = test: Growth inhibition of human HT-29 cells at 10 uM incubated for 24 hrs by MTT assay relative to control; assay type: functional; details: read-out: GI; procedure, shortened: as §1
CAKI-1 [9] = test: Growth inhibition of human CAKI-1 cells at 10 uM incubated for 24 hrs by MTT assay relative to control; assay type: functional; details: read-out: GI; procedure, shortened: as §1
Histone deacetylase 3 = Histone deacetylase 3 (Homo sapiens, UniProt O15379); test: Inhibition of human full-length recombinant HDAC3 preincubated for 5 mins followed by HDAC substrate addition and further incubated for 45 mins by fluorescence microplate reader assay
Histone deacetylase 3, sequence (O15379 whole entry): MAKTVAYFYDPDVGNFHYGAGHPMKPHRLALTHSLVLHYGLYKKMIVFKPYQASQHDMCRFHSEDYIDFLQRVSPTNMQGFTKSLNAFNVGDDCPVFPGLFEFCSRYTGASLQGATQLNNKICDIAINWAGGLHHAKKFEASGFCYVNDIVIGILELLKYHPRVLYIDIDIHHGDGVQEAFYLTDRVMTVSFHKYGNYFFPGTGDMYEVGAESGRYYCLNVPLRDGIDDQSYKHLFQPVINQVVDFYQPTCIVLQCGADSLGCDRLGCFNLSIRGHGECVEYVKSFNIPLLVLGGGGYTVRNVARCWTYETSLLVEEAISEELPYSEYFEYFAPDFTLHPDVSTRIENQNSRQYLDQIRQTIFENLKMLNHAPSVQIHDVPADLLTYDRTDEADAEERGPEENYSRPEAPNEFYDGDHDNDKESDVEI

[10] = biological target: Signal transducer and activator of transcription 3 (Homo sapiens) (UniProt P40763); test: Inhibition of STAT3 activation in human A498 cells measured after 24 hrs by Western blot analysis; assay type: cell-based
Signal transducer and activator of transcription 3 (Homo sapiens), sequence (P40763 whole entry): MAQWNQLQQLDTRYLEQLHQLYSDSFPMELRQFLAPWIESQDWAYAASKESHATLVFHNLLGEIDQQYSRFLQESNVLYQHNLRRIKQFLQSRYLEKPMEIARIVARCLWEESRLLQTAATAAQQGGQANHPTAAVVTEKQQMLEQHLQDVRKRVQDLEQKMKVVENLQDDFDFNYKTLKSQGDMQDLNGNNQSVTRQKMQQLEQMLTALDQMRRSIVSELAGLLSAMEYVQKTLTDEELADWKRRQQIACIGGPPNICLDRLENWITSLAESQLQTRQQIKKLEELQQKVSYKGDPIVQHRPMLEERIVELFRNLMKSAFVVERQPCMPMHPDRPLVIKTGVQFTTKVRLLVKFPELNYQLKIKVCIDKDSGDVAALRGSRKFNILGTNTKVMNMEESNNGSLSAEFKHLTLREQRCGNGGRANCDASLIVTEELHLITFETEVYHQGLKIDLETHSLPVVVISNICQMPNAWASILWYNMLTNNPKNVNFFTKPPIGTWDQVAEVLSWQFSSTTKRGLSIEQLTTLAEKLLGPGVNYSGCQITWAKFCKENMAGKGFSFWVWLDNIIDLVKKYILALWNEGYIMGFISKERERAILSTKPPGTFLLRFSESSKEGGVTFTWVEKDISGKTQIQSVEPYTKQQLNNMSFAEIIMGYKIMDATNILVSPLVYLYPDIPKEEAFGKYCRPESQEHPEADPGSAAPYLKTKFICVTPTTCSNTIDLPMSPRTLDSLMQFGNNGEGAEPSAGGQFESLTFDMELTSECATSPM

K562 = test: Growth inhibition of human K562 cells at 10 uM incubated for 24 hrs by MTT assay relative to control; assay type: functional; details: read-out: GI; procedure, shortened: as §1
Focal adhesion kinase 1 [11] = biological target: T1, Focal adhesion kinase 1; test: Inhibition of FAK in human A498 cells assessed as reduction in FAK phosphorylation by Western blot analysis; assay type: cell-based
Procedure, shortened: (§3)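 40 μg protein (Bradford) resolved by SDS-PAGE, transferred to PVDF, blocked 1 h in milk or BSA. Primary antibody overnight, HRP secondary 1 h, ECL detection; β-actin as loading control.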

Focal adhesion kinase 1 [12] = biological target: T1, Focal adhesion kinase 1; test: Inhibition of FAK in human CAKI-1 cells assessed as reduction in FAK phosphorylation by Western blot analysis; assay type: cell-based; procedure, shortened: as §3
Histone deacetylase 2 [13] = biological target: T2, Histone deacetylase 2; test: Inhibition of HDAC2 in human CAKI-1 cells assessed as reduction in HDAC2 expression by Western blot analysis; assay type: cell-based; procedure, shortened: as §3
A498 [14] = test: Induction of apoptosis in human A498 cells assessed as activation of caspase-9 measured after 24 hrs by ELISA relative to control; assay type: functional

`Cn1c(SCCCCCC(=O)NO)nnc1-c1ccncc1` was tested, and the inhibition of growth at 10 µM (A498 [1]) was 99.8%, the Activity (CAKI-1 [2]) was 35% and the inhibition (Focal adhesion kinase 1 [3]) was “Active”. The Activity (A498 [4]) was 65%, the inhibition of growth at 10 µM (HCT-116) was 60.1% and the IC50 (Histone deacetylase 2 [5]) was 90 nM. The “fold change (FC)” value (A498 [6]) was 3, the inhibition (Histone deacetylase 2 [7]) was “Active” and the Activity (A498 [8]) was “Active”. The inhibition of growth at 10 µM (HT-29) was 68.3%, the inhibition of growth at 10 µM (CAKI-1 [9]) was 98.1% and the IC50 (Histone deacetylase 3) was 3.41 µM. The inhibition [10] was “Active”, the inhibition of growth at 10 µM (K562) was 40.1% and the inhibition (Focal adhesion kinase 1 [11]) was “Active”. For the same compound, the inhibition (Focal adhesion kinase 1 [12]) was “Active”, the inhibition (Histone deacetylase 2 [13]) was “Active” and the “fold change (FC)” value (A498 [14]) was 6.
